In ChEMBL document CHEMBL4033800, “Further Developments of the Phenyl-Pyrrolyl Pentane Series of Nonsteroidal Vitamin D Receptor Modulators as Anticancer Agents” (J Med Chem, 2018):
Active and inactive are the calls of the source. The calls are words filed in the database; no cut-off is given here.

Assays:
[1] = Clearance in Sprague-Dawley rat at 20 mg/kg, po by HPLC analysis; assay type: ADME, organism-based; details: in vivo
How it was run: (§1)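 Male Sprague-Dawley rats (180−220 g), 4 per group, dosed at 5 mg/kg i.v., 20 mg/kg i.p. or 20 mg/kg p.o. Parameters given as mean ± SD (n = 4).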

[2] = Drug metabolism in human MCF7 cells at 1 uM after 24 hrs by HPLC analysis; assay type: ADME, cell-based; details: read-out: Drug metabolism
How it was run: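 MCF7 cells were incubated 24 h with 1 µM compound, alongside a medium-only incubation without cells. Mixtures were extracted with chloroform/methanol (3:1, v/v) and quantified by HPLC. Mean ± SEM, n = 3.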

MCF7 [3] = test: Induction of apoptosis in human MCF7 cells xenografted in BALB/c nude mouse at 10 mg/kg, ip administered every other day by TUNEL assay; assay type: functional, organism-based
How it was run: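 Apoptosis in MCF7 orthotopic tumor sections from nude mice given 10 mg/kg i.p. was scored by TUNEL staining.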

MCF7 [4] = test: Induction of apoptosis in human MCF7 cells assessed as upregulation of Bax mRNA levels at 1 uM after 24 hrs by RT-qPCR analysis; assay type: functional, cell-based
MCF7 [5] = test: Induction of cell cycle arrest in human MCF7 cells assessed as upregulation of p27 expression at 1 uM after 24 hrs by Western blot analysis; assay type: functional, cell-based
How it was run: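 p21 and p27 protein levels were measured by Western blot in MCF7 cells treated at 1 µM for 24 h.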

L02 = test: Antiproliferative activity against human L02 cells after 48 hrs by MTT assay; assay type: cell-based; details: L02, 48 h
[6] = AUC in Sprague-Dawley rat at 20 mg/kg, ip measured up to 48 hrs post administration by HPLC analysis; assay type: ADME, organism-based; set-up: time < 48 hr, dose 20 mg/kg, route intraperitoneal; details: in vivo; how it was run: as §1
Mus musculus [7] = test: Hypercalcemic effect in ICR mouse at 0.5 to 5 mg/kg/day, ip administered for 7 days measured on day 8 post-dose by MTB-based assay relative to control; assay type: ADME, organism-based; details: in vivo, 168 h
How it was run: (§2)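 Mice were dosed i.p. over a 7-day period and serum calcium was then measured. Each dose level was compared with a vehicle-treated control group (saline cited as the comparator). Data are mean ± SEM, n = 6 per group. Significance versus vehicle was reported at p < 0.05, 0.01 and 0.001.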

[8] = MRT in Sprague-Dawley rat at 20 mg/kg, ip by HPLC analysis; assay type: ADME, organism-based; details: in vivo; how it was run: as §1
Caco-2 = test: Antiproliferative activity against human Caco2 cells after 48 hrs by MTT assay; assay type: functional, cell-based; details: Caco-2, 48 h
[9] = Oral bioavailability in Sprague-Dawley rat at 20 mg/kg measured up to 48 hrs after administration by HPLC analysis; assay type: ADME, organism-based; details: in vivo; how it was run: as §1
[10] = Bioavailability in Sprague-Dawley rat at 20 mg/kg, ip measured up to 48 hrs after administration by HPLC analysis; assay type: ADME, organism-based; details: in vivo; how it was run: as §1
[11] = Half life in Sprague-Dawley rat at 5 mg/kg, iv by HPLC analysis; assay type: ADME, organism-based; details: in vivo; how it was run: as §1
Mus musculus [12] = test: Hypercalcemic effect in ICR mouse at 30 mg/kg/day, ip administered for 7 days measured on day 8 post-dose by MTB-based assay relative to control; assay type: ADME, organism-based; details: in vivo, 168 h; how it was run: as §2
MCF7 [13] = test: Induction of cell cycle arrest in human MCF7 cells assessed as accumulation at S phase at 1 uM after 24 hrs by propidium iodide-staining based flow cytometry (reference value: 31.55%); assay type: functional

## CCn1c(C(=O)NCCCN2CCOCC2)ccc1C(CC)(CC)c1ccc(OCCC(O)(CC)CC)c(C)c1
[1]
  CL/F: 21.8 mL/min
[2]
  metabolised at 24 h, 1 µM: 6%
MCF7 [3]
  Activity: Active
MCF7 [4]
  Activity: Active
MCF7 [5]
  Activity: Active
L02
  IC50: 2860 nM
[6]
  AUC at 48 h: 25900 ng·h/mL
Mus musculus [7]
  Activity: Non-Toxic
[8]
  MRT: 17.6 h
Caco-2
  IC50: 2720 nM
[9]
  bioavailability: 36.8%
[10]
  bioavailability: 62.5%
[11]
  half-life: 285 min
Mus musculus [12]
  Activity: Toxic
MCF7 [13]
  Activity: 22.62%

## CCN(CC)CCCNC(=O)c1ccc(C(CC)(CC)c2ccc(OCCC(O)(CC)CC)c(C)c2)n1CC
[1]
  CL/F: 15.5 mL/min
MCF7 [3]
  Activity: Active
MCF7 [4]
  Activity: Active
MCF7 [5]
  Activity: Active
L02
  IC50: 370 nM
[6]
  AUC at 48 h: 30500 ng·h/mL
Mus musculus [7]
  Activity: Non-Toxic
[8]
  MRT: 9.3 h
Caco-2
  IC50: 17 nM
[9]
  bioavailability: 21.3%
[10]
  bioavailability: 30.2%
[11]
  half-life: 178 min
MCF7 [13]
  Activity: 25.13%
